LEDGF integ inh = blocks HIV-1 LEDGF/p75-dependent DNA integration | inhibition, % at 3.7 µM | 0.64% of 370,000 active | TR-FRET IN-LEDGF/p75 DNA integration, Eu/Cy5 | AID 743269;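 active means inhibition above the screen-wide mean plus 3 SD, cut at about 13% in these data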;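 further: signal is the Cy5 over europium emission ratio at 671 and 618 nm; 0% = plate median of compound wells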
Casp6 inh = caspase-6 (human) enzyme inhibition | P55212 | purified caspase-6, Z-VEID-R110 cleavage fluorescence | inhibition, % at 12.5 µM | 0.53% of 350,000 active | AID 686996;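 active means mean inhibition across replicates at least about 35%, with every replicate also reaching that limit, limit read from the data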;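 further: 0% = median of neutral control wells and 100% = no fluorescence left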
Target sequence (P55212 24-179 limits assumed): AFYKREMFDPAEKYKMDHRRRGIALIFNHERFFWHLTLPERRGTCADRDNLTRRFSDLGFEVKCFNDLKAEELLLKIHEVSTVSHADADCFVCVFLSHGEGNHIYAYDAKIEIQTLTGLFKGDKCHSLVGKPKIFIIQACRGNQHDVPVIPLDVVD
Target sequence (P55212 194-293 limits assumed): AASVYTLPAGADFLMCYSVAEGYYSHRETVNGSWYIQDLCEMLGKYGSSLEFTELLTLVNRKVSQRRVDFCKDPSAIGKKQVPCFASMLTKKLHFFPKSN
TDP2 absorb = TDP2 (human) inhibition, absorbance primary screen; O95551; recombinant TDP2, T5PNP hydrolysis, p-nitrophenol absorbance 415 nm; inhibition, % at 12.8 µM; 0.34% of 370,000 active; AID 720702;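 active means inhibition above the mean of all tested compounds plus 3 SD, set per campaign, cut at about 25% in these data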;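 further: 0% = DMSO with enzyme and 100% = buffer with substrate but no TDP2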
Target sequence (O95551 whole entry, looked up): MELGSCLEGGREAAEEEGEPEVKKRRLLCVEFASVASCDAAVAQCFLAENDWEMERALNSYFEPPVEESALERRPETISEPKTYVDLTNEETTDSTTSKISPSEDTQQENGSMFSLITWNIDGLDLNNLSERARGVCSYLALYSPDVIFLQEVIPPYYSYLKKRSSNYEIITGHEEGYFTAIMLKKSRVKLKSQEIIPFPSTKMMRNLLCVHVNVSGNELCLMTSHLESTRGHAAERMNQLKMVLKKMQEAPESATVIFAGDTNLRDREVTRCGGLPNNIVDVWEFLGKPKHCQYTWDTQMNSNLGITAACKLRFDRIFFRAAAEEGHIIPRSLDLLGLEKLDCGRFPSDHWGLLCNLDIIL
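System – recombinant human TDP2 · Quantity – TDP2 enzyme at 120 nM final · Doses – single concentration, 12.8 µM nominal, with 1% DMSO · Incubation – 2 h at 37 °C · Measured by – epi absorbance of p-nitrophenol freed from T5PNP by hydrolysis · Read-out – % inhibition relative to enzyme-containing and enzyme-free wells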
NSD2 HMT inh = inhibitors of human histone methyltransferase NSD2. O96028. NSD2 peptide methylation, AlphaScreen, 120 min. inhibition, % at 12.5 µM. 0.54% of 310,000 active; in the data active means inhibition above about 50%
UCH37 inh = human UCH37 deubiquitinating enzyme inhibition; 0.33% of 330,000 active; Q9Y5K5; inhibition, % (no concentration beside the values); purified proteasome/UCH37, Ub-AMC cleavage fluorescence;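 active means mean inhibition over replicate wells above about 20%, limit read from the data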;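 further: 0% = compound-free wells with enzyme and 100% = wells lacking proteasome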
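Material: human UCH37 enzyme supplied as purified proteasome complex. Measure: % inhibition of Ub-AMC cleavage fluorescence. Medium: pH 7.4 Tris-HCl (50 mM) with ovalbumin, ATP-MgCl2, DTT. Times: 30 min preincubation with enzyme, 25 min cleavage at room temperature. Detection: AMC fluorescence intensity at 355/460 nm.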
Starred values were filed as active, the others as inactive; . = not tested or not shown; ! = repeats disagree. Only some compounds are listed: those with a hit (about 1.3% of all), similar ones and a draw of the others.

SMILES	LEDGF integ inh	Casp6 inh	TDP2 absorb	NSD2 HMT inh	UCH37 inh
Cc1cc(C)n(CCc2nc(-c3ccco3)cs2)n1	8.2	58.1*	9.0	-4.0	6.0
Cn1cccc1C=Nn1c(-c2ccc(Cl)cc2)n[nH]c1=S	.	.	.	.	0.9
CCOC(=O)C1=C(O)/C(=C/c2ccc(OCC(=O)O)c(OCC)c2)SC1=Nc1ccc(OC)cc1	-7.0	35.5*	-11.6	7.5	13.5
Cc1ccccc1-c1nc(CS(=O)(=O)CC(=O)NCCN2CCCC2)c(C)o1	0.1	36.0*	0.2	.	-1.0
Fc1ccc(C2=Nc3cccc4cccc(c34)N2)cc1	-2.6	4.6	10.2	4.4	5.8
COc1cc(/C=C2/C(=O)NN(c3ccc(Cl)cc3)C2=O)cc(Br)c1O	-3.5	80.9*	4.7	27.7	11.5
CCCCOCCCNC(=O)C[C@@H]1C[C@@]2(C(=O)OCC)CCC=C2N(Cc2ccco2)C1=O	5.1	49.5*	-0.7	.	.
CC(/C=C/c1ccco1)=NNC(=O)OC(C)(C)C	.	.	.	.	6.0
O=C(O)c1ccccc1NS(=O)(=O)c1ccc(N/N=C/c2ccc(O)c(O)c2)c([N+](=O)[O-])c1	2.7	63.8*	-11.8	115.8*	.
COc1ccc(N(C(=O)CS(=O)CC(=O)Nc2ccc(F)cc2)C(C(=O)NC2CCCCC2)c2cccs2)cc1 (configuration not stated)	15.5*	-1.0	4.9	0.7	4.4
COc1cc(C=NOCC(=O)NC23CC4CC(CC(C4)C2)C3)ccc1OCc1ccccc1	.	.	.	.	7.3
CC1=NN(c2ccccc2)C(=O)/C1=C\C=C\c1ccccc1	2.4	-4.8	1.9	4.7	.
Cc1ccccc1C(=O)ON=C(c1ccccc1)c1ccccn1	.	.	.	.	5.3
Cc1ccc(C(=O)N/N=C\c2ccc(OC(=O)c3cccc(F)c3)cc2)cn1	-0.7	47.4*	-9.6	-2.2	.
Nc1cc(=O)[nH]c(SCC(=O)Nc2cc(Cl)cc(Cl)c2)n1	1.1	.	10.1	0.8	6.7
Nc1c(C(=O)NN=Cc2cccnc2)oc2nc(-c3ccccc3)cc(-c3ccco3)c12	.	.	.	.	-17.1
Cc1nn(-c2ccccc2)cc1C=NNC(=O)c1cccs1	.	.	.	.	-21.1
CO[C@H]1CN(C)C(=O)c2cc(NC(=O)C3CC3)ccc2OC[C@H](C)N(C(=O)c2ccccc2)C[C@H]1C	.	70.0*	.	.	.
CN(N=Cc1ccc([N+](=O)[O-])o1)c1ccccc1	.	.	.	.	5.3
COCCN(C(=O)c1cc2c(s1)CCCCC2)c1c(N)n(CC(C)C)c(=O)[nH]c1=O	4.5	5.9	2.7	-1.5	3.3
CCC(=O)c1ccc(OCC(=O)OCC(=O)c2cc(C)n(C)c2C)cc1	1.9	35.7*	17.1	0.0	1.5
O=C(Cc1ccc([N+](=O)[O-])cc1)c1c(O)cc(O)cc1O	4.4	41.2*	17.0	28.7	2.7
O=C(CSc1nnc(SCc2ccc(Cl)cc2)s1)c1ccc2c(c1)OCO2	6.6	.	-5.9	-1.4	22.1*
COc1cc(C(=O)C(=O)c2ccc(O)c(OC)c2)ccc1O	-5.7	1.0	-8.3	1.1	21.4*
CCc1nc2ccc(C(=O)NCc3cccs3)cn2c1N(CC)CCN(C)C	2.1	-2.4	4.0	0.7	.
SMILES	LEDGF integ inh	Casp6 inh	TDP2 absorb	NSD2 HMT inh	UCH37 inh
CN=c1sc2c(n1C)C(=O)c1ccccc1C2=O	13.1	63.0*	34.6*	.	.
CN1CCN(NC(=O)NC2CCCCC2)CC1	0.5	40.6*	-24.4	1.1	4.5
CC(=NNc1ccc(C(=O)O)cc1)c1ccc(Br)cc1	.	.	.	.	16.1
COc1cccc(S(=O)(=O)Nc2ccc3c(c2)[C@H]2C[C@@H](CC(=O)NC4CCCCC4)O[C@H](CO)[C@H]2O3)c1	.	63.9*	.	.	.
C#CCN(C[C@@H]1[C@@H](OC(=O)NCc2ccc(OC)c(OC)c2)[C@@H](OC(=O)NCc2ccc(OC)c(OC)c2)CN(C(=O)OC(C)C)N1C(=O)OC(C)C)S(=O)(=O)c1ccc(C)cc1	52.0*	-4.2	-0.6	.	.
CN(C)C=Nc1nc(-c2ccc3c(c2)OCO3)cs1	.	.	.	.	25.7*
COC(=O)CCCCC1SCC2NC(=O)NC21O (configuration not stated)	41.4*	0.5	7.3	.	.
COc1ccc2c(C)cc(SCC(=O)Nc3nsc(-c4ccc(C)cc4)n3)nc2c1	5.3	49.3*	0.8	.	1.2
CCN1CCN(c2cc(N3CCN(C(=O)c4ccco4)CC3)c3c4c(onc24)-c2ccccc2C3=O)CC1	.	.	.	44.4	.
Cc1ccc(S(=O)(=O)N(C)CC(=O)Nc2ccc(C)cn2)cc1	-2.9	1.8	0.4	-1.5	2.1
O=C(NN=Cc1ccc(-c2ccc([N+](=O)[O-])cc2)o1)C(O)c1ccccc1 (configuration not stated)	.	.	.	.	7.8
COc1ccc(-c2noc3c2-c2nc(C(C)C)sc2CC3)cc1	-0.9	.	-18.0	.	0.7
CC1=NN(c2ccccc2)C(=O)C1/C=C1\NC(=S)NC1=O (configuration not stated)	4.8	.	0.0	102.3*	1.5
C=Cc1ccc(N=Cc2c(O)ccc3ccccc23)cc1	7.7	2.5	-19.3	0.0	5.1
COCCNC(=O)c1onc(CSc2ccc(C)c(C)c2)c1C(=O)O	0.1	3.8	6.2	.	3.7
Fc1ccc(NN=Cc2ccncc2)c(F)c1	.	.	.	.	5.4
O=C(NCC1CCCO1)C1CCCN(S(=O)(=O)c2ccc(F)cc2)C1 (configuration not stated)	2.8	0.8	-6.0	-2.0	0.0
COc1ccc(C=NNc2nc(N)cc(Cl)n2)cc1OC	.	.	.	.	12.0
OCCN1CCN(CC#CCn2c3ccccc3c3ccccc32)CC1	0.6	.	-7.0	3.2	22.7*
O=C(Oc1ccc(Nc2ncnc3ccccc23)cc1)c1cccnc1	-4.0	38.3*	-8.9	0.8	3.8
O=C(OCC(=O)N1CCc2ccccc21)c1ccc([N+](=O)[O-])o1	15.6*	7.7	-14.8	-8.1	8.8
CC(NC(=O)Nc1ccccn1)N1C(=O)C2C3C=CC(C3)C2C1=O (configuration not stated)	-0.1	.	0.1	3.1	23.3*
O=C(NC(C(=O)NN=Cc1cccnc1)c1n[nH]c(=O)c2ccccc12)c1ccccc1 (configuration not stated)	.	.	.	.	3.7
COc1ccc(OC)c(C=NNC(=O)c2ccc3nc[nH]c3c2)c1	.	.	.	.	-100.7
O=C(O)c1cc(S(=O)(=O)N2CCN(S(=O)(=O)c3ccc4ccccc4c3)CC2)ccc1Br	9.0	40.3*	0.2	6.0	4.9
CCC(O)(CC)C(=O)NN(C(=O)CCl)c1ccccc1	2.5	12.7	-6.5	2.1	2.0
CCN(CC)CCNC(=O)C1c2ccccc2Oc2ccccc21	10.1	-25.9	6.4	11.2	1.9
CC(C)(C)N(Cc1ccccc1)C(=O)COC(=O)c1ccc([N+](=O)[O-])o1	-0.7	45.2*	3.6	14.8	3.9
Cn1c(=O)c2cc(NCc3ccccc3)nnc2n(C)c1=O	12.7	.	75.5*	.	0.3
O=C(Nc1ccccc1)NN(C(=O)CCl)c1ccccc1	0.7	49.6*	4.1	5.8	1.7
